≈ marks a conversion by molar mass, not a printed value.
Experiments:
Glutamate receptor 2 = Glutamate receptor 2 (Homo sapiens, UniProt P42262); assay: Modulatory activity at GluA2 receptor LBD
[1] = Permeability from apical to basolateral side of human Caco2 cells; assay type: ADME, cell-based; conditions: Caco-2, read-out: permeability
[2] = Intrinsic clearance in rat microsomes assessed per mg of protein; assay type: ADME, Microsome
[3] = Permeability from basolateral to apical side of human Caco2 cells; assay type: ADME, cell-based; conditions: Caco-2, read-out: permeability
[4] = Half life in Wistar rat at 1 mg/kg, iv and 5 mg/kg, po; assay type: ADME, organism-based; conditions: in vivo
Summary of the method: (§1)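 Wistar BRL rats; pharmacokinetics from 1 mg/kg i.v. and 5 mg/kg p.o. dosing; plasma clearance, half-life and oral bioavailability (F%) derived.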

[5] = Intrinsic clearance in human microsomes assessed per mg of protein; assay type: ADME, Microsome
[6] = Bioavailability in Wistar rat at 1 mg/kg, iv and 5 mg/kg, po; assay type: ADME, organism-based; conditions: in vivo; summary of the method: as §1
[7] = Plasma concentration in Wistar rat at 1 mg/kg, iv and 5 mg/kg, po; assay type: ADME, organism-based
[8] = Solubility of the compound; assay type: physicochemical
[9] = Half life in Wistar rat at 2 mg/kg, iv and 10 mg/kg, po; assay type: ADME, organism-based; conditions: in vivo
Hepatocyte = assay: Metabolic stability in rat hepatocytes assessed per cells; assay type: ADME, cell-based
[10] = Volume of distribution at steady state in Wistar rat at 2 mg/kg, iv and 10 mg/kg, po; assay type: ADME, organism-based; conditions: in vivo, read-out: Vdss
[11] = Clearance in Wistar rat at 2 mg/kg, iv and 10 mg/kg, po; assay type: ADME, organism-based; conditions: in vivo
[12] = Cmax in Wistar rat cerebrospinal fluid at 2 mg/kg, ip; assay type: ADME, organism-based; design: dose 2 mg/kg, route intraperitoneal
Summary of the method: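 Wistar BRL rats dosed 2 mg/kg i.p.; drug concentration measured in CSF to gauge CNS exposure, Cmax reported.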

[13] = Bioavailability in Wistar rat at 2 mg/kg, iv and 10 mg/kg, po; assay type: ADME, organism-based; conditions: in vivo

Glutamate receptor 2, sequence (P42262 whole entry, the tested form may be a part): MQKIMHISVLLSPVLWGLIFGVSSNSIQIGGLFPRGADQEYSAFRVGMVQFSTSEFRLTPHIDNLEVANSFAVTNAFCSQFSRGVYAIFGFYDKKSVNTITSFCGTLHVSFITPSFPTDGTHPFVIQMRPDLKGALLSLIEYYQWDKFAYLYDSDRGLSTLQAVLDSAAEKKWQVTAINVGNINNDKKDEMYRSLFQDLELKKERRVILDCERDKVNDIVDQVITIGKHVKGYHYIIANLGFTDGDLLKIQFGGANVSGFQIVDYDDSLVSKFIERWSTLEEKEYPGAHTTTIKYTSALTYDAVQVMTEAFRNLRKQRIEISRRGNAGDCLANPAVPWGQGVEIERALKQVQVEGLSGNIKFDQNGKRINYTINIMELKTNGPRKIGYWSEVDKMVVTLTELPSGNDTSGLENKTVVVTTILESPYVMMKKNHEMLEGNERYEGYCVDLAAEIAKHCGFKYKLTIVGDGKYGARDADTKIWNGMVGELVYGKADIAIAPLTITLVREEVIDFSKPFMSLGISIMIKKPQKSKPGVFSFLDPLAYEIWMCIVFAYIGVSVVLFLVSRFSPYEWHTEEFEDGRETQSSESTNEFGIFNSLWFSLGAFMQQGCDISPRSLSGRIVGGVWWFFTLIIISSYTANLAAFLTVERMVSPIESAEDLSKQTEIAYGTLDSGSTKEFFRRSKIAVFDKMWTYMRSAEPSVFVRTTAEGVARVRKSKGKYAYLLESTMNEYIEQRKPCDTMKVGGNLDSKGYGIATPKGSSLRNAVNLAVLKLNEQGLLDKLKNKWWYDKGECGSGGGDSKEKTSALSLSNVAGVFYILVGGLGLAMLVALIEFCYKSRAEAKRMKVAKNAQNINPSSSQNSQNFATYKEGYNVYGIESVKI

| SMILES | EC50 (Glutamate receptor 2) | also measured |
| --- | --- | --- |
| CC(C)S(=O)(=O)N[C@H]1Cc2ccc(Cn3ncc(CO)c3C(F)(F)F)cc2C1 | 3980 nM | – |
| CCS(=O)(=O)N[C@H]1Cc2ccc(Cn3cc(CO)c(C(F)(F)F)n3)cc2C1 | 398 nM | – |
| CC(C)S(=O)(=O)NC1Cc2ccc(-n3cc(CO)c(C(F)(F)F)n3)cc2C1 (racemic) | > 31600 nM | – |
| CC(C)S(=O)(=O)NC[C@H](C)c1ccc(-n2cc(CO)c(C(F)(F)F)n2)cc1 | – | Papp A→B [1]: 20.6 ×10⁻⁶ cm/s; microsomal CLint [2]: < 12 µL/min/mg; Papp B→A [3]: 28.7 ×10⁻⁶ cm/s; half-life [4]: 60 min; microsomal CLint [5]: < 12 µL/min/mg; bioavailability [6]: 3.2%; clearance [7]: 49.7 mL/min/kg |
| CC(C)S(=O)(=O)N[C@H]1Cc2ccc(Cn3cc(CCO)c(C(F)(F)F)n3)cc2C1 | 1260 nM | – |
| CC(C)S(=O)(=O)N[C@H]1Cc2ccc(Cn3cc(CO)c(C(F)(F)F)n3)cc2C1 | 501 nM | Papp A→B [1]: 12.8 ×10⁻⁶ cm/s; microsomal CLint [2]: 31 µL/min/mg; Papp B→A [3]: 29 ×10⁻⁶ cm/s; microsomal CLint [5]: 23 µL/min/mg |
| CC(C)S(=O)(=O)N[C@H]1Cc2ccc(Cn3nc(C(F)(F)F)c4c3CCCC4)cc2C1 | 1260 nM | – |
| CS(=O)(=O)N[C@H]1Cc2ccc(Cn3cc(CO)c(C(F)(F)F)n3)cc2C1 | 7940 nM | – |
| CC(C)S(=O)(=O)N[C@@H]1Cc2ccc(Cn3cc(CO)c(C(F)(F)F)n3)cc2C1 | 398 nM | – |
| CC(C)S(=O)(=O)N[C@H]1Cc2ccc(Cn3nc(C(F)(F)F)cc3C(F)(F)F)cc2C1 | 100 nM | solubility [8]: < 1 µg/mL |
| CC(C)S(=O)(=O)NC1CCc2cc(Cn3cc(CO)c(C(F)(F)F)n3)ccc21 (stereo not given) | 100 nM | – |
| CN(C)S(=O)(=O)N[C@@H]1Cc2ccc(Cn3cc(CO)c(C(F)(F)F)n3)cc2C1 | 1000 nM | – |
| O=S(=O)(N[C@H]1Cc2ccc(Cn3cc(CO)c(C(F)(F)F)n3)cc2C1)C(F)(F)F | 5010 nM | – |
| CC(C)S(=O)(=O)N[C@H]1Cc2ccc(Cn3cc(CO)c(C(F)(F)F)c3)cc2C1 | 794 nM | – |
| CCn1nc(C(F)(F)F)cc1Cc1ccc2c(c1)C[C@@H](NS(=O)(=O)C(C)C)C2 | 1260 nM | – |
| CC(C)S(=O)(=O)N[C@H]1Cc2ccc(Cc3ccc(C(F)(F)F)o3)cc2C1 | 1000 nM | – |
| Cn1cc(S(=O)(=O)NC2CCc3cc(Cn4cc(CO)c(C(F)(F)F)n4)ccc32)c(C(F)(F)F)n1 (stereo not given) | 1260 nM | – |
| CC(C)S(=O)(=O)N[C@H]1Cc2ccc(Cn3cc(CF)c(C(F)(F)F)n3)cc2C1 | 1260 nM | – |
| CCNCc1cn(CC(=O)Nc2sc3c(c2C(N)=O)CCCC3)nc1C(F)(F)F | 794 nM | half-life [9]: 66 min |
| CS(=O)(=O)NC1CCc2cc(Cn3cc(CO)c(C(F)(F)F)n3)ccc21 (stereo not given) | 501 nM | – |
| NC(=O)c1c(NC(=O)Cn2cc(CO)c(C(F)(F)F)n2)sc2c1CCCC2 | 398 nM | solubility [8]: 20 µg/mL (≈ 49.7 µM) |
| O=S(=O)(NC1CCc2cc(Cn3cc(CO)c(C(F)(F)F)n3)ccc21)C1CC1 (stereo not given) | 158 nM | – |
| CC(C)S(=O)(=O)N[C@H]1Cc2ccc(Cn3nc(C(F)(F)F)c4c3CCNC4)cc2C1 | 1580 nM | – |
| O=S(=O)(N[C@@H]1Cc2ccc(Cn3cc(CO)c(C(F)(F)F)n3)cc2C1)C(F)(F)F | 2510 nM | solubility [8]: 84 µg/mL (≈ 189 µM); Papp A→B [1]: 16.9 ×10⁻⁶ cm/s; clearance [2]: < 12 µL/min/mg; Papp B→A [3]: 26.4 ×10⁻⁶ cm/s; Stability (Hepatocyte): < 6 µL/min; half-life [9]: 444 min; Vd [10]: 1 L/kg; clearance [11]: 1.9 mL/min/kg; Cmax [12]: 120 nM; clearance [5]: < 12 µL/min/mg; bioavailability [13]: 100% |
| COc1ccccc1S(=O)(=O)NC1CCc2cc(Cn3cc(CO)c(C(F)(F)F)n3)ccc21 (stereo not given) | 2000 nM | – |
| O=S(=O)(N[C@@H]1Cc2ccc(Cn3cc(CO)c(C(F)(F)F)n3)cc2C1)C1CC1 | 2510 nM | – |
